The values below come from ChEMBL document CHEMBL3792375, “Strategies for improving the solubility and metabolic stability of griseofulvin analogues” (Eur J Med Chem, 2016).

In brackets after ≈: the same amount, converted by molar mass.

System in the first series: not listed separately
Kind of series: Cytotoxicity against human SCC114 cells assessed as reduction in cell viability after 24 hrs by MTT assay. It is filed as functional, cell-based. The following applies: SCC114, 24 h. Background: Tetrazolium dyes change colour on reduction, which living cells bring about.
One may read the IC50 as the point on the concentration scale where inhibition reaches its midpoint. As for `COC1=CC(=O)C[C@@H](C)[C@]12Oc1c(Cl)c(OC)cc(OC)c1C2=O` [GRISEOFULVIN], the IC50 stood at 35 µM.

Another series relates to Liver. Kind of series: Drug metabolism in mouse liver microsomes assessed as position 4/6 CH3 cleavage by LC-MS analysis. It is filed as ADME.
Settings: not given
`[2H]C([2H])([2H])OC1=CC(=O)C[C@@H](C)[C@]12Oc1c(Cl)c(OC)cc(OC)c1C2=O`: the Drug metabolism result is “metabolite_detected”.

The test system of a further series is Liver microsome. Nature of the series: Drug metabolism in rat liver microsomes assessed as position 4/6 CH3 cleavage by LC-MS analysis. It is filed as ADME.
Settings: not given
With `[2H]C([2H])([2H])OC1=CC(=O)C[C@@H](C)[C@]12Oc1c(Cl)c(OC)cc(OC)c1C2=O`, the Drug metabolism entry was “metabolite_detected”.

System in another series: not listed separately
Nature of the series: Thermodynamic solubility in PBS buffer at 1 mg after 12 hrs by HPLC analysis. It is filed as physicochemical. To be noted: read-out: Therm_solubility. The method in brief:
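Solubility was measured in PBS, with the dissolved compound quantified by HPLC. The HPLC setup has a lower detection limit.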
Turning to `COc1cc(OC(F)F)c(Cl)c2c1C(=O)[C@@]1(O2)C(OCc2ccccc2)=CC(=O)C[C@H]1C`, the solubility thermodynamic at 12 h was below 0.3 µg/mL.

Take `COc1cc(OC)c2c(c1Cl)O[C@]1(C2=O)C(OCc2ccccc2)=C/C(=N\OCC(=O)O)C[C@H]1C`: the solubility thermodynamic at 12 h was above 1000 µg/mL.

As to `COc1cc(OC(F)F)c2c(c1Cl)O[C@]1(C2=O)C(OCc2ccccc2)=CC(=O)C[C@H]1C`, the solubility thermodynamic at 12 h is below 0.3 µg/mL.

Regarding `COc1cc(OC)c2c(c1Cl)O[C@]1(C2=O)C(OCc2ccccc2)=CC(=O)C[C@H]1C`, the solubility thermodynamic at 12 h was 0.3 µg/mL (≈ 0.7 µM).

As to `COc1cc(OC)c2c(c1Cl)O[C@]1(C2=O)C(OCc2ccccc2)=C/C(=N\O)C[C@H]1C`, the solubility thermodynamic at 12 h turned out to be 3 µg/mL (≈ 6.76 µM).

As for `COC1=CC(=O)C[C@@H](C)[C@]12Oc1c(Cl)c(OC)cc(OC)c1C2=O` [GRISEOFULVIN], the solubility thermodynamic at 12 h is 7.7 µg/mL (≈ 21.8 µM).

The next series relates to HeLa. Kind of series: Cytotoxicity against human HeLa cells assessed as reduction in cell viability after 24 hrs by MTT assay. The class given is functional, cell-based.
Settings: not given
As to `COC1=CC(=O)C[C@@H](C)[C@]12Oc1c(Cl)c(OC)cc(OC)c1C2=O` [GRISEOFULVIN], the IC50 was found to be 75 µM.

System in a further series: not listed separately
Kind of series: Half life in rat liver microsomes by HPLC analysis in presence of NADPH.
Settings: not given
The class given is ADME. The method in brief:
(§1)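 Male mouse or rat liver microsomes. Each run was done in triplicate, with a matching control that had no cofactor added. Samples were taken at set times, and the remaining non-degraded compound was quantified by analytical HPLC peak area. Half-life was calculated from linear plots.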
In general terms: Liver microsomes are a subcellular fraction often used to study metabolism.
What is called half-life is the time in which the quantity being followed falls by half. In the case of `COc1cc(OC(F)F)c(Cl)c2c1C(=O)[C@@]1(O2)C(OCc2ccccc2)=CC(=O)C[C@H]1C`, the half-life is 53 min.

Consider `COc1cc(OC)c2c(c1Cl)O[C@]1(C2=O)C(OCc2ccccc2)=C/C(=N\OCC(=O)O)C[C@H]1C`, for which the half-life is 449 min.

With `COc1cc(OC(F)F)c2c(c1Cl)O[C@]1(C2=O)C(OCc2ccccc2)=CC(=O)C[C@H]1C`, the half-life came out at 26 min.

In the case of `COc1cc(OC)c2c(c1Cl)O[C@]1(C2=O)C(OCc2ccccc2)=CC(=O)C[C@H]1C`, the half-life turned out to be 60 min.

As to `COc1cc(OC)c2c(c1Cl)O[C@]1(C2=O)C(OCc2ccccc2)=C/C(=N\O)C[C@H]1C`, the half-life turned out to be 57 min.

As to `COC1=CC(=O)C[C@@H](C)[C@]12Oc1c(Cl)c(OC)cc(OC)c1C2=O` [GRISEOFULVIN], the half-life was 58 min.

For the next series, the system named is MDA-MB-231. Nature of the series: Cytotoxicity against human MDA-MB-231 cells assessed as reduction in cell viability after 72 hrs by celltiter Glo assay. It is filed as functional, cell-based. To be noted: MDA-MB-231, 72 h. The method in brief:
(§2)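 Antiproliferative IC50 was determined against viable cells using a luminescent ATP read-out.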
A general note: In ATP-based viability assays light output follows the ATP content of the culture.
For `COc1cc(OC(F)F)c(Cl)c2c1C(=O)[C@@]1(O2)C(OCc2ccccc2)=CC(=O)C[C@H]1C`, the IC50 was found to be 5.34 µM.

Take `COc1cc(OC)c2c(c1Cl)O[C@]1(C2=O)C(OCc2ccccc2)=C/C(=N\OCC(=O)O)C[C@H]1C`: the IC50 was found to be 10.1 µM.

In the case of `COc1cc(OC(F)F)c2c(c1Cl)O[C@]1(C2=O)C(OCc2ccccc2)=CC(=O)C[C@H]1C`, the IC50 came out at 11.8 µM.

Consider `COc1cc(OC)c2c(c1Cl)O[C@]1(C2=O)C(OCc2ccccc2)=CC(=O)C[C@H]1C`, for which the IC50 came to 1.62 µM.

As to `COc1cc(OC)c2c(c1Cl)O[C@]1(C2=O)C(OCc2ccccc2)=C/C(=N\O)C[C@H]1C`, the IC50 turned out to be 1.29 µM.

As to `COC1=CC(=O)C[C@@H](C)[C@]12Oc1c(Cl)c(OC)cc(OC)c1C2=O` [GRISEOFULVIN], the IC50 is 25.3 µM.

System in the next series: not listed separately
Nature of the series: Half life in mouse liver microsomes by HPLC analysis in presence of NADPH. It is filed as ADME.
Settings: not given
In short, it runs like this: as §1
For the molecule `COc1cc(OC(F)F)c(Cl)c2c1C(=O)[C@@]1(O2)C(OCc2ccccc2)=CC(=O)C[C@H]1C`, the half-life amounted to 31 min.

As to `COc1cc(OC)c2c(c1Cl)O[C@]1(C2=O)C(OCc2ccccc2)=C/C(=N\OCC(=O)O)C[C@H]1C`, the half-life was 339 min.

Turning to `COc1cc(OC(F)F)c2c(c1Cl)O[C@]1(C2=O)C(OCc2ccccc2)=CC(=O)C[C@H]1C`, the half-life came out at 11 min.

As to `COc1cc(OC)c2c(c1Cl)O[C@]1(C2=O)C(OCc2ccccc2)=CC(=O)C[C@H]1C`, the half-life was 27 min.

As to `COc1cc(OC)c2c(c1Cl)O[C@]1(C2=O)C(OCc2ccccc2)=C/C(=N\O)C[C@H]1C`, the half-life stood at 45 min.

On to `COC1=CC(=O)C[C@@H](C)[C@]12Oc1c(Cl)c(OC)cc(OC)c1C2=O` [GRISEOFULVIN], for which the half-life amounted to 37 min.

Another series relates to U2OS. Nature of the series: Cytotoxicity against human U2OS cells assessed as reduction in cell viability after 72 hrs by celltiter Glo assay. The class given is functional, cell-based.
Settings: not given
In short, it runs like this: as §2
In the case of `COc1cc(OC(F)F)c(Cl)c2c1C(=O)[C@@]1(O2)C(OCc2ccccc2)=CC(=O)C[C@H]1C`, the IC50 was determined as 5.56 µM.

In the case of `COc1cc(OC)c2c(c1Cl)O[C@]1(C2=O)C(OCc2ccccc2)=C/C(=N\OCC(=O)O)C[C@H]1C`, the IC50 amounted to 14.1 µM.

For `COc1cc(OC(F)F)c2c(c1Cl)O[C@]1(C2=O)C(OCc2ccccc2)=CC(=O)C[C@H]1C`, the IC50 turned out to be 14.3 µM.

Turning to `COc1cc(OC)c2c(c1Cl)O[C@]1(C2=O)C(OCc2ccccc2)=CC(=O)C[C@H]1C`, the IC50 stood at 1.45 µM.

As to `COc1cc(OC)c2c(c1Cl)O[C@]1(C2=O)C(OCc2ccccc2)=C/C(=N\O)C[C@H]1C`, the IC50 stood at 1.61 µM.

Consider `COC1=CC(=O)C[C@@H](C)[C@]12Oc1c(Cl)c(OC)cc(OC)c1C2=O` [GRISEOFULVIN], for which the IC50 is 22.4 µM.
